# Source: PubChem BioAssay
# An excerpt weighted towards active compounds, which were near 3.1% of everything screened.
# ADAM10 inh: inhibits human ADAM10. O14672. recombinant ADAM10, EDANS/DABCYL FRET peptide cleavage, 3 h. inhibition, % at 7 µM. 370,000 tested, 0.62% active;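 active = inhibition above a per-campaign cutoff equal to the mean of compounds falling between control-based bounds plus 3 SD, cut at about 20% in these data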;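 note: 0% = DMSO wells while the 100% control is not disclosed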
# ADAM17 inh: inhibitors of human ADAM17; AID 720648; inhibition, % at 6.95 µM; recombinant ADAM17, EDANS/DABCYL FRET peptide cleavage; 370,000 tested, 0.83% active;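 active = inhibition above the mean of compounds lying between control limits plus 3 SD, set per campaign, cut at about 8.5% in these data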;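 note: 0% = DMSO-only wells as the low control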
# Target sequence (P78536 215-824 limits assumed): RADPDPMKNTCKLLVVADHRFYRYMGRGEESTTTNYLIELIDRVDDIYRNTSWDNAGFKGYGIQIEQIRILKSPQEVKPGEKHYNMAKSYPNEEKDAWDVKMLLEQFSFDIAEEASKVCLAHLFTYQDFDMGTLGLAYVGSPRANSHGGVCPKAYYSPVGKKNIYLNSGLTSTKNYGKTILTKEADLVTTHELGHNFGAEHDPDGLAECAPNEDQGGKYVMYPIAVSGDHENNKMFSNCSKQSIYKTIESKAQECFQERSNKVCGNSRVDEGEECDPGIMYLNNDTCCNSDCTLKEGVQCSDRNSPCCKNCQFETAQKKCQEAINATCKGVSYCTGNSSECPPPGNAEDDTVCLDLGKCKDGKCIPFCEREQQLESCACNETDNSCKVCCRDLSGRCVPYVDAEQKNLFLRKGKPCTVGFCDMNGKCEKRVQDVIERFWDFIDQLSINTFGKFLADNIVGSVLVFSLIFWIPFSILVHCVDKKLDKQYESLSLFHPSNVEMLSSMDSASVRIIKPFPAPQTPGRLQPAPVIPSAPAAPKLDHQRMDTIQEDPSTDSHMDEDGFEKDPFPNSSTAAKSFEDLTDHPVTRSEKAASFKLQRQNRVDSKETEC
# Lipid droplet: modulators of hepatic lipid droplet formation; AID 1656; 240,000 tested, 0.4% active; inhibition, % at 6.5 µM; AML12 mouse hepatocytes, oleate lipid droplets, BODIPY imaging;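 active = lipid droplet intensity inhibited by at least 50%, with more than 500 cells counted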
#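 Assay system: AML12 mouse liver cells | Compound: 6.5 µM single-point dosing | Schedule: Overnight exposure | Technique: Fluorescence imaging, 20x objective, two fields per well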
# aDG glyco act: increases alpha dystroglycan glycosylation | 360,000 tested, 0.22% active | activation, % at 10 µM | Pro5-aDG cells, alpha-DG glycosylation AlphaScreen (IIH6); 0% Pro5, 100% B10-LARGE cell signal;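 active = activation of at least 8% versus controls, or a plate z-score of at least 8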;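 note: Pro5 are CHO cells carrying HIG-tagged alpha-DG that lacks glycosylation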
# V-ATPase pH: alters yeast V-ATPase proton transport | S. cerevisiae, pHLuorin cytosolic pH fluorescence | response, % at 10 µM | 350,000 tested, 0.37% active; in the data active = response mostly above about 7.3%, no sharp cut-off; inactive = mostly below about 5.4%; note: actives read high
# MPTP block: blocks calcium-induced mitochondrial swelling; isolated mouse mitochondria, Ca2+ swelling absorbance, 30 min; inhibition, % at 10 µM; 360,000 tested, 1.4% active; AID 602449;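 active = inhibition of 50% or more, scaled per plate between neutral and stimulator controls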;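 note: 0% = DMSO wells given calcium and 100% = 1 mM EGTA wells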
# Rh123 counter: Rhodamine 123 counter-screen of mitochondrial pore hits. AID 624504. 5,000 tested, 78% active. inhibition, % at 10 µM. isolated mitochondria, membrane potential, Rhodamine 123 fluorescence. shares compounds with MPTP block; in the data active = inhibition above about 22%;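 note: 0% = DMSO vehicle and 100% = positive control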
# MPTP abs DR: dose response confirmation of mitochondrial permeability transition pore inhibitors. shares compounds with MPTP block. isolated mitochondria swelling, absorbance. IC50, µM. 780 tested, 58% active; in the data active = IC50 below about 20 µM
# MPTP cs DR: active in counter-screen for permeability transition pore inhibitors. shares compounds with MPTP block. isolated mitochondria counterscreen, fluorescence read-out. IC50, µM. 780 tested, 49% active. AID 651564; in the data active = IC50 below about 80 µM
# * = called active by the depositor; i = inactive; / = no result given.
SMILES,ADAM10 inh,ADAM17 inh,Lipid droplet,aDG glyco act,V-ATPase pH,MPTP block,Rh123 counter,others
CCn1c(Cc2cccs2)nnc1SCC(=O)Nc1ccc(OCc2ccccc2)cc1,11.6,4.5,/,/,/,/,/,
Cn1c(=O)c2cc(S(=O)(=O)N3CCN(CCO)CC3)ccc2n(C)c1=O,-1.9,0.3,/,/,/,/,/,
CCN1/C(=C/c2cc[n+](C)cc2)C=Cc2cc(C)ccc21,-33.4,-8.2,-23.0,1.8,2.8,66.9*,70.0*,
O=C(OC12CCCN(C1)/C(=C/c1ccccc1)C2)c1cccc(F)c1 (stereo unspecified),6.7,4.2,/,/,/,/,/,
COC(=O)[C@]12C[C@H](CC(=O)NCc3ccc(OC)c(OC)c3)C(=O)N(Cc3ccco3)C1=C[C@H](COCc1ccccc1)O[C@@H]2C,-5.9,-3.1,/,/,/,/,/,
FC(F)(F)c1cc(CCN2CCNC[C@@H]2CC2CCCCC2)cc(C(F)(F)F)c1,-1.5,1.0,/,-0.6,-3.4,-0.6,/,
Cc1ccc(Nc2nc(C)c(CCC(C)C)c(=O)[nH]2)cc1,-2.2,-3.8,/,0.5,-2.3,5.4,/,
CCOc1ccc(S(=O)(=O)Nc2cccc(N(C)S(C)(=O)=O)c2)cc1,1.7,-3.6,-15.3,2.1,-3.6,94.7*,41.8*,
O=c1oc2ccccc2c(NCc2ccc(Cl)cc2)c1[N+](=O)[O-],-3.8,-1.9,5.0,0.1,-1.5,54.5*,72.7*,
COc1ccc2cc1Oc1ccc(cc1)C[C@H]1c3c(cc(OC)c4c3Oc3c(ccc5c3[C@H](C2)N(C)CC5)O4)CCN1C,/,/,/,-1.1,2.5,90.5*,-17.9,
CC(C)COc1ccc(-c2nnc(-c3ccncc3)o2)cc1,-12.2,-5.5,/,1.7,0.4,59.2*,50.9*,
CC(C)(C)OC(=O)NCCCCCc1cn(CC(=O)NCCCCCCCCCCC(=O)N2CCN(C(=O)OC(C)(C)C)CC2)nn1,17.9,8.4,/,0.4,-4.2,94.3*,-1.5,MPTP abs DR=1.99*;MPTP cs DR=<2.5*
Cc1cc(C(=O)N2CCN(c3ccccc3)CC2)no1,/,/,/,-0.2,-4.5,-1.1,/,
Cc1c(CC(=O)Nc2ccc(Cl)cc2)sc2ccc(Cl)cc12,3.5,4.5,-17.1,0.0,-1.1,87.6*,90.7*,
O=C(CSc1ccc(C(F)(F)F)cc1[N+](=O)[O-])Nc1ccccc1,9.6,-0.4,/,0.1,-3.5,59.0*,60.9*,
O=C(Cn1c(-c2ccccc2)noc1=O)Nc1ccc(S(=O)(=O)N2CCOCC2)cc1,6.8,-0.1,/,-0.2,2.3,1.3,/,
Oc1ccc(Cl)cc1CNCc1ccc(Cl)cc1,1.1,-1.7,/,0.0,-1.7,0.2,/,
Cc1ccc(NC(=O)CSc2ccccc2NC(=O)c2cccc(Cl)c2)cc1Cl,7.2,-1.4,-4.6,-0.3,-2.1,80.1*,-4.6,MPTP abs DR=>100;MPTP cs DR=6.32*
COc1ccc(S[C@]2(C(=O)N3CCN(c4ncccn4)CC3)CC(=O)N(C(=O)C3CC3)[C@@H]2c2ccc(OC)cc2)cc1,3.3,-0.3,/,/,/,/,/,
COc1ccc(NC(=S)NCc2cccnc2)cc1,11.1,4.4,-1.5,0.4,-0.5,0.0,/,
CN(C)S(=O)(=O)c1cccc(C(=O)N/N=C\c2ccccc2[N+](=O)[O-])c1,-6.9,0.0,/,/,/,/,/,
O=C(c1ccc(O)cc1)c1ccc(C(=O)c2ccc(O)cc2)cc1,3.5,0.7,6.7,-0.2,2.3,69.4*,33.8*,
O=C(CSc1nc2ccccc2c(=O)n1NC(=O)Cc1ccccc1)NCc1ccco1,-1.8,-5.4,/,0.2,0.7,0.4,/,
O=C(Nc1nc(=S)ss1)c1ccc(Cl)cc1Cl,-8.0,-5.4,/,-0.1,0.4,87.6*,63.9*,
CC(C)c1ccc(NS(=O)(=O)c2ccc(Cl)nc2)cc1,16.6,1.7,-15.0,-0.1,-0.9,11.3,/,
SMILES,ADAM10 inh,ADAM17 inh,Lipid droplet,aDG glyco act,V-ATPase pH,MPTP block,Rh123 counter,others
O=C(CSc1nc2ccccc2c(=O)n1-c1ccc(F)cc1)Nc1ccc(C(=O)O)cc1,7.2,0.2,12.9,-0.1,1.2,-1.2,/,
CN1CCN(C2=Cc3cc(Cl)ccc3Sc3cc(F)ccc32)CC1,3.7,-2.6,-13.7,0.4,-1.2,90.6*,-12.6,
CCOC(=O)N1CCN(C(=O)C[C@H]2C[C@@]3(C(=O)OC)C(=C[C@H](C4CCCC4)O[C@@H]3C)N(Cc3ccco3)C2=O)CC1,-6.0,-3.0,/,/,/,/,/,
Cc1ccccc1NC(=O)C[C@H]1CC[C@H]2[C@@H](COc3ccc(NC(=O)Nc4ccccc4)cc3C(=O)N2C)O1,1.5,-5.7,/,/,/,/,/,
CCCCNCCOCCOc1ccc(C)cc1Br,2.3,-0.4,9.9,0.8,3.8,61.3*,-10.9,MPTP abs DR=i;MPTP cs DR=>80
Cc1cc(C)nc(SCC(=O)N/N=C\C(Br)=C\c2ccccc2)n1,-2.1,-1.9,-4.5,0.3,0.1,70.6*,65.8*,
Cc1cc(NC(=O)c2ccc(NS(=O)(=O)c3ccccc3F)cc2)no1,-11.0,0.7,/,/,/,/,/,
CN(Cc1ccccc1)C(=O)OCc1cn(Cc2ccc(F)cc2F)nn1,-0.1,-5.6,/,/,/,/,/,
CCCc1c(NC(=O)Nc2ccc(F)cc2)cnn1-c1ccccc1,11.6,-6.0,-11.0,0.0,-3.2,51.5*,66.5*,
O=C(NCc1ccc2c(c1)OCO2)c1cc2n(n1)C(C(F)(F)F)CC(c1ccc3c(c1)OCO3)N2 (stereo unspecified),7.1,1.0,0.3,-0.2,3.1,-1.1,/,
O=C(NNC(=S)Nc1ccc(Cl)cc1Cl)c1ccc(N2CCOCC2)c([N+](=O)[O-])c1,7.0,4.5,6.9,0.6,-4.2,98.4*,62.9*,
Cc1ccc(S(=O)(=O)N(CC(=O)Nc2ccccc2-c2ccccc2)c2ccc(C)cc2C)cc1,9.7,4.8,21.9,-0.1,-1.9,1.8,/,
O=C(NCCc1cccc(Cl)c1)c1ccc(Cl)c([N+](=O)[O-])c1,17.8,0.5,-3.5,0.5,1.7,81.4*,93.5*,
COc1ccc(CN2C(=O)CN(S(C)(=O)=O)CC2(C)c2nnnn2C2CCCCC2)cc1 (stereo unspecified),7.7,1.5,/,/,/,/,/,
O=C(c1cc(C(=O)NCCc2ccccc2)c(=O)n(CCc2ccccc2)c1)c1cc(Cl)ccc1O,-1.1,-0.1,-38.7,-0.4,1.6,98.5*,79.2*,
CCCNC(=O)C[C@H]1CC[C@H]2[C@@H](COc3ccc(NC(=O)Nc4ccc(C#N)cc4)cc3C(=O)N2C)O1,-5.8,-8.8,/,/,/,/,/,
COc1ccc(C2SCC(=O)N2CCc2ccc(OC)c(OC)c2)cc1 (stereo unspecified),4.8,1.0,-2.6,0.8,0.1,70.6*,33.3*,
O=C(/C(=C\c1ccccc1)c1nc2ccccc2[nH]1)c1ccc(Cl)cc1,3.4,-4.9,-39.9,-0.6,-0.7,74.6*,75.0*,
O=C(NC1CCCC1)c1cc(COc2ccc3ncccc3c2)on1,/,/,-3.2,0.6,4.4,94.7*,93.6*,
